The source made the active and inactive calls. No cut-off for these calls is given here.
Tested on: Mus musculus
Test: Anticonvulsant activity in mouse maximal electroshock seizure test following i.p. administration.
Type: functional
Details: ip
Procedure, shortened: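 Test agent given ip as a suspension at 30, 100 and 300 mg/kg to one to four mice, observed at 30 min and, in a separate test, at 4 h. Quantified values are ED50 (mg/kg) with 95% confidence limits.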

| Compound | ED50 [mg/kg] |
| --- | --- |
| Cl.Cn1cc(C(=O)CN2CCCCCC2)cc1C(=O)c1ccc(Cl)cc1 | 27.5 |
| O=C(CN1CCOCC1)c1c[nH]c(C(=O)c2ccc(Cl)cc2)c1 | 86.2 |
| Cl.Cn1cc(C(=O)CN2CCOCC2)cc1C(=O)c1cccc(Cl)c1 | 37.4 |
| Cn1cc(C(=O)c2ccc(Cl)cc2)cc1C(=O)CN1CCCCC1 | 59.7 |
| CCN(CC)CC(=O)c1c(C)c(C(=O)c2ccc(Cl)cc2Cl)n(C)c1C | 14.9 |
| Cl.Cn1cc(C(=O)CNC23C[C@H]4C[C@@H](C2)C[C@@H](C3)C4)cc1C(=O)c1ccccc1Cl | 159 |
| Cn1cc(C(=O)CN2CCCC2)cc1C(=O)c1cccc(Cl)c1.[O-][Cl+3]([O-])([O-])O | 16.5 |
| Cn1cc(C(=O)CN2CCCC2)cc1C(=O)c1ccc(Cl)cc1 | 49.1 |
| Cc1c(C(=O)CN2CCOCC2)c(C)n(C)c1C(=O)c1ccc(Cl)cc1 | 87.6 |
| Cc1c(C(=O)CN2CCCC2)c(C)n(C)c1C(=O)c1ccc(Cl)cc1 | 15.2 |
| CCN(CC)CC(=O)c1cc(C(=O)c2ccc(OC)cc2)n(C)c1.Cl | 33 |
| Cc1c(C(=O)CN2CCCC2)c(C)n(C)c1C(=O)c1ccc(Cl)cc1Cl.Cl | 10.3 |
| Cc1c(C(=O)CN2CCCCC2)c(C)n(C)c1C(=O)c1ccc(Cl)cc1 | 23.9 |
| NC(=O)N1c2ccccc2C=Cc2ccccc21 [CARBAMAZEPINE] | 9.9 |
| Cn1cc(C(=O)CN2CCCCC2)cc1C(=O)c1ccc(Cl)cc1 | 24.4 |
| CCN(CC)CC(=O)c1c(C)c(C(=O)c2ccc(Cl)cc2)n(C)c1C | 10.3 |

Tested on: Mus musculus
Test: Ability to block seizures induced by bicuculline after intraperitoneal administration.
Type: functional
Details: ip

| Compound | ED50 [mg/kg] |
| --- | --- |
| Cc1c(C(=O)CN2CCCCC2)c(C)n(C)c1C(=O)c1ccc(Cl)cc1 | 25.2 |

Tested on: Mus musculus
Test: Effective dose was determined by Maximum Electroshock Seizure test after intraperitoneal dose in mouse
Details: ip

| Compound | ED50 [mg/kg] |
| --- | --- |
| O=C1NC(=O)C(c2ccccc2)(c2ccccc2)N1 [PHENYTOIN] | 6.48 |

Tested on: Mus musculus
Test: (§1) Minimal motor impairment was measured in mouse by rotating rod test upon intraperitoneal administration
Details: ip

| Compound | TD50 [mg/kg] |
| --- | --- |
| NC(=O)N1c2ccccc2C=Cc2ccccc21 [CARBAMAZEPINE] | 47.8 |

Tested on: Rattus norvegicus
Test: Compound was tested for anticonvulsant activity by maximal electroshock seizure(MES) test in rat upon intraperitoneal administration
Type: functional
Details: ip

| Compound | ED50 [mg/kg] |
| --- | --- |
| Cl.Cn1cc(C(=O)CN2CCCCCC2)cc1C(=O)c1ccc(Cl)cc1 | 22 |
| O=C(CN1CCOCC1)c1c[nH]c(C(=O)c2ccc(Cl)cc2)c1 | 41 |
| Cl.Cn1cc(C(=O)CN2CCOCC2)cc1C(=O)c1cccc(Cl)c1 | 72 |
| CCN(CC)CC(=O)c1cc(C(=O)c2ccc(Cl)cc2)n(C)c1.Cl | 19.3 |
| CCN(CC)CC(=O)c1c(C)c(C(=O)c2ccc(Cl)cc2Cl)n(C)c1C | 19.4 |
| Cn1cc(C(=O)CN2CCCC2)cc1C(=O)c1ccc(Cl)cc1 | 17.9 |
| Cc1c(C(=O)CN2CCCC2)c(C)n(C)c1C(=O)c1ccc(Cl)cc1 | 16.2 |
| Cc1c(C(=O)CN2CCCC2)c(C)n(C)c1C(=O)c1ccc(Cl)cc1Cl.Cl | 19 |
| Cc1c(C(=O)CN2CCCCC2)c(C)n(C)c1C(=O)c1ccc(Cl)cc1 | 28.1 |
| NC(=O)N1c2ccccc2C=Cc2ccccc21 [CARBAMAZEPINE] | 36 |
| Cn1cc(C(=O)CN2CCCCC2)cc1C(=O)c1ccc(Cl)cc1 | 8.4 |
| CCN(CC)CC(=O)c1c(C)c(C(=O)c2ccc(Cl)cc2)n(C)c1C | 15.5 |

Tested on: Rattus norvegicus
Test: Minimal motor impairment was measured in rat by rotating rod test upon intraperitoneal administration
Details: ip

| Compound | TD50 [mg/kg] |
| --- | --- |
| CCCC(CCC)C(=O)O [VALPROIC ACID] | 859 |

Tested on: not listed separately
Test: (§2) Ratio of TD50/ED50; TI indicates Therapeutic index
Details: not given

| Compound | selectivity ratio |
| --- | --- |
| NC(=O)N1c2ccccc2C=Cc2ccccc21 [CARBAMAZEPINE] | 4.93 |

Tested on: not listed separately
Test: Toxic dose was measured in rat by rotating rod test.
Details: in vivo

| Compound | TD50 [mg/kg] |
| --- | --- |
| O=C1NC(=O)C(c2ccccc2)(c2ccccc2)N1 [PHENYTOIN] | > 500 |

Tested on: not listed separately
Test: Toxic dose was measured in mouse by rotating rod test
Details: in vivo

| Compound | TD50 [mg/kg] |
| --- | --- |
| O=C1NC(=O)C(c2ccccc2)(c2ccccc2)N1 [PHENYTOIN] | 42.8 |

Tested on: not listed separately
Test: as §1
Type: toxicity
Details: in vivo, ip
Procedure, shortened: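 Mouse rotorod (rotating rod) test for minimal motor impairment after ip dosing, run alongside the MES and scMET screens. Reported as TD50 (mg/kg) ip with 95% confidence limits.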

| Compound | TD50 [mg/kg] |
| --- | --- |
| Cl.Cn1cc(C(=O)CN2CCCCCC2)cc1C(=O)c1ccc(Cl)cc1 | 46.1 |
| O=C(CN1CCOCC1)c1c[nH]c(C(=O)c2ccc(Cl)cc2)c1 | 84.1 |
| Cl.Cn1cc(C(=O)CN2CCOCC2)cc1C(=O)c1cccc(Cl)c1 | 110 |
| CCN(CC)CC(=O)c1cc(C(=O)c2ccc(Cl)cc2)n(C)c1.Cl | 40.5 |
| Cn1cc(C(=O)c2ccc(Cl)cc2)cc1C(=O)CN1CCCCC1 | 141 |
| CCN(CC)CC(=O)c1c(C)c(C(=O)c2ccc(Cl)cc2Cl)n(C)c1C | 50.6 |
| Cl.Cn1cc(C(=O)CNC23C[C@H]4C[C@@H](C2)C[C@@H](C3)C4)cc1C(=O)c1ccccc1Cl | > 250 |
| Cn1cc(C(=O)CN2CCCC2)cc1C(=O)c1cccc(Cl)c1.[O-][Cl+3]([O-])([O-])O | 55.6 |
| Cn1cc(C(=O)CN2CCCC2)cc1C(=O)c1ccc(Cl)cc1 | 240 |
| Cc1c(C(=O)CN2CCOCC2)c(C)n(C)c1C(=O)c1ccc(Cl)cc1 | 233 |
| Cc1c(C(=O)CN2CCCC2)c(C)n(C)c1C(=O)c1ccc(Cl)cc1 | 54.8 |
| CCN(CC)CC(=O)c1cc(C(=O)c2ccc(OC)cc2)n(C)c1.Cl | 45.1 |
| Cc1c(C(=O)CN2CCCC2)c(C)n(C)c1C(=O)c1ccc(Cl)cc1Cl.Cl | 23.8 |
| Cc1c(C(=O)CN2CCCCC2)c(C)n(C)c1C(=O)c1ccc(Cl)cc1 | 113 |
| Cn1cc(C(=O)CN2CCCCC2)cc1C(=O)c1ccc(Cl)cc1 | 74.2 |
| CCN(CC)CC(=O)c1c(C)c(C(=O)c2ccc(Cl)cc2)n(C)c1C | 37.7 |

Tested on: not listed separately
Test: Ratio of TD50/ED50.
Type: ADME
Details: read-out: TI
Procedure, shortened: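 Maximal electroshock seizure ED50 was determined with ip dosing and reported in mg/kg with 95% confidence limits. TD50 was determined ip by the rotating rod test for minimal motor impairment, and in some cases by overt ataxia. Protective index = TD50/ED50.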

| Compound | selectivity ratio |
| --- | --- |
| O=C1NC(=O)C(c2ccccc2)(c2ccccc2)N1 [PHENYTOIN] | 6.6 |

Tested on: not listed separately
Test: as §2
Details: read-out: TI
Procedure, shortened: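 Protective index calculated as TD50 (rotorod, ip) divided by MES ED50 (ip), both in mg/kg.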

| Compound | selectivity ratio |
| --- | --- |
| Cl.Cn1cc(C(=O)CN2CCCCCC2)cc1C(=O)c1ccc(Cl)cc1 | 1.67 |
| O=C(CN1CCOCC1)c1c[nH]c(C(=O)c2ccc(Cl)cc2)c1 | 0.98 |
| Cl.Cn1cc(C(=O)CN2CCOCC2)cc1C(=O)c1cccc(Cl)c1 | 2.96 |
| CCN(CC)CC(=O)c1cc(C(=O)c2ccc(Cl)cc2)n(C)c1.Cl | 2.81 |
| Cn1cc(C(=O)c2ccc(Cl)cc2)cc1C(=O)CN1CCCCC1 | 2.36 |
| CCN(CC)CC(=O)c1c(C)c(C(=O)c2ccc(Cl)cc2Cl)n(C)c1C | 3.38 |
| Cl.Cn1cc(C(=O)CNC23C[C@H]4C[C@@H](C2)C[C@@H](C3)C4)cc1C(=O)c1ccccc1Cl | > 1.57 |
| Cn1cc(C(=O)CN2CCCC2)cc1C(=O)c1cccc(Cl)c1.[O-][Cl+3]([O-])([O-])O | 3.38 |
| Cn1cc(C(=O)CN2CCCC2)cc1C(=O)c1ccc(Cl)cc1 | 4.89 |
| Cc1c(C(=O)CN2CCOCC2)c(C)n(C)c1C(=O)c1ccc(Cl)cc1 | 2.66 |
| Cc1c(C(=O)CN2CCCC2)c(C)n(C)c1C(=O)c1ccc(Cl)cc1 | 3.6 |
| CCN(CC)CC(=O)c1cc(C(=O)c2ccc(OC)cc2)n(C)c1.Cl | 1.37 |
| Cc1c(C(=O)CN2CCCC2)c(C)n(C)c1C(=O)c1ccc(Cl)cc1Cl.Cl | 2.3 |
| Cc1c(C(=O)CN2CCCCC2)c(C)n(C)c1C(=O)c1ccc(Cl)cc1 | 4.73 |
| Cn1cc(C(=O)CN2CCCCC2)cc1C(=O)c1ccc(Cl)cc1 | 3.05 |
| CCN(CC)CC(=O)c1c(C)c(C(=O)c2ccc(Cl)cc2)n(C)c1C | 3.65 |

Tested on: Mus musculus
Test: Ability to block seizures induced by bicuculline after intraperitoneal administration; NA indicates not active
Type: functional, organism-based
Details: not given

| Compound | ED50 |
| --- | --- |
| NC(=O)N1c2ccccc2C=Cc2ccccc21 [CARBAMAZEPINE] | inactive |

Tested on: not listed separately
Test: Minimal motor impairment was measured in rat by overt evidence of ataxia upon intraperitoneal administration
Details: in vivo, ip

| Compound | TD50 [mg/kg] |
| --- | --- |
| Cl.Cn1cc(C(=O)CN2CCCCCC2)cc1C(=O)c1ccc(Cl)cc1 | > 500 |
| O=C(CN1CCOCC1)c1c[nH]c(C(=O)c2ccc(Cl)cc2)c1 | 88 |
| Cl.Cn1cc(C(=O)CN2CCOCC2)cc1C(=O)c1cccc(Cl)c1 | > 500 |
| CCN(CC)CC(=O)c1cc(C(=O)c2ccc(Cl)cc2)n(C)c1.Cl | > 500 |
| CCN(CC)CC(=O)c1c(C)c(C(=O)c2ccc(Cl)cc2Cl)n(C)c1C | > 500 |
| Cn1cc(C(=O)CN2CCCC2)cc1C(=O)c1ccc(Cl)cc1 | > 500 |
| Cc1c(C(=O)CN2CCCC2)c(C)n(C)c1C(=O)c1ccc(Cl)cc1 | 203 |
| Cc1c(C(=O)CN2CCCC2)c(C)n(C)c1C(=O)c1ccc(Cl)cc1Cl.Cl | > 200 |
| Cc1c(C(=O)CN2CCCCC2)c(C)n(C)c1C(=O)c1ccc(Cl)cc1 | > 500 |
| Cn1cc(C(=O)CN2CCCCC2)cc1C(=O)c1ccc(Cl)cc1 | 342 |
| CCN(CC)CC(=O)c1c(C)c(C(=O)c2ccc(Cl)cc2)n(C)c1C | > 250 |

Source: ChEMBL document CHEMBL1130035, “Aroyl(aminoacyl)pyrroles, a new class of anticonvulsant agents” (J Med Chem, 1997)
